Converted amounts (≈) assume the structure as drawn.
How the values were obtained:
Type in all cases: functional
Mycobacterium avium [1] = test: Antimycobacterial activity against Mycobacterium avium 330/80 after 21 days; settings: 330/80, 504 h
Mycobacterium kansasii [2] = test: Antimycobacterial activity against Mycobacterium kansasii 235/80 after 7 days; settings: 235/80, 168 h
Outline: (§1)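 Šula's semisynthetic medium micromethod at 37 °C, read after 7, 14 and 21 days. The 1.0 McFarland suspension was diluted 10^-4. MIC determined. 6509/96 is a clinical isolate.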

[3] = system: Mycobacterium tuberculosis; test: Antimycobacterial activity against Mycobacterium tuberculosis H37Rv 331/88 after 21 days; settings: H37Rv 331/88, 504 h
Mycobacterium kansasii [4] = test: Antimycobacterial activity against Mycobacterium kansasii 6509/96 after 7 days; settings: 6509/96, 168 h; outline: as §1
Mycobacterium kansasii [5] = test: Antimycobacterial activity against Mycobacterium kansasii 235/80 after 21 days; settings: 235/80, 504 h; outline: as §1
Mycobacterium kansasii [6] = test: Antimycobacterial activity against Mycobacterium kansasii 6509/96 after 14 days; settings: 6509/96, 336 h; outline: as §1
Mycobacterium kansasii [7] = test: Antimycobacterial activity against Mycobacterium kansasii 6509/96 after 21 days; settings: 6509/96, 504 h; outline: as §1
Mycobacterium avium [8] = test: Antimycobacterial activity against Mycobacterium avium 330/80 after 14 days; settings: 330/80, 336 h
[9] = system: Mycobacterium tuberculosis; test: Antimycobacterial activity against Mycobacterium tuberculosis H37Rv 331/88 after 14 days; settings: H37Rv 331/88, 336 h
Mycobacterium kansasii [10] = test: Antimycobacterial activity against Mycobacterium kansasii 235/80 after 14 days; settings: 235/80, 336 h; outline: as §1
Pseudomonas aeruginosa [11] = test: Antibacterial activity against Pseudomonas aeruginosa CCM 1961 after 24 hrs by microdilution broth method; settings: CCM 1961, 24 h
Outline: (§2)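 Mueller-Hinton broth microdilution (modified M07-A07), pH 7.4 (±0.2). Compounds dissolved in DMSO, tested at final 500 to 0.49 µmol/L. Inoculum in sterile water matched to 0.5 McFarland. Incubated in the dark, humid atmosphere, 35 °C, read at 24 and 48 h visually and at 540 nm. MIC taken as ≥95% growth reduction (IC95) versus control.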

Klebsiella pneumoniae [12] = test: Antibacterial activity against Klebsiella pneumoniae D 11750/08 after 24 hrs by microdilution broth method; settings: D 11750/08, 24 h; outline: as §2
Enterococcus sp. [13] = test: Antibacterial activity against Enterococcus sp. J 14365/08 after 24 hrs by microdilution broth method; settings: J 14365/08, 24 h; outline: as §2
Klebsiella pneumoniae [14] = test: Antibacterial activity against ESBL-positive Klebsiella pneumoniae J 14368/08 after 48 hrs by microdilution broth method; settings: J 14368/08, 48 h; outline: as §2
Escherichia coli [15] = test: Antibacterial activity against Escherichia coli CCM4517 after 48 hrs by microdilution broth method; settings: CCM4517, 48 h; outline: as §2
Staphylococcus aureus [16] = test: Antibacterial activity against Staphylococcus aureus CCM 4516/08 after 24 hrs by microdilution broth method; settings: CCM 4516/08, 24 h
[17] = system: Staphylococcus epidermidis; test: Antibacterial activity against Staphylococcus epidermidis H 6966/08 after 48 hrs by microdilution broth method; settings: H 6966/08, 48 h; outline: as §2
Staphylococcus aureus [18] = test: Antibacterial activity against methicillin-resistant Staphylococcus aureus H 5996/08 after 24 hrs by microdilution broth method; settings: H 5996/08, 24 h
Staphylococcus aureus [19] = test: Antibacterial activity against Staphylococcus aureus CCM 4516/08 after 48 hrs by microdilution broth method; settings: CCM 4516/08, 48 h
Staphylococcus aureus [20] = test: Antibacterial activity against methicillin-resistant Staphylococcus aureus H 5996/08 after 48 hrs by microdilution broth method; settings: H 5996/08, 48 h
Pseudomonas aeruginosa [21] = test: Antibacterial activity against Pseudomonas aeruginosa CCM 1961 after 48 hrs by microdilution broth method; settings: CCM 1961, 48 h; outline: as §2
Enterococcus sp. [22] = test: Antibacterial activity against Enterococcus sp. J 14365/08 after 48 hrs by microdilution broth method; settings: J 14365/08, 48 h; outline: as §2
Escherichia coli [23] = test: Antibacterial activity against Escherichia coli CCM4517 after 24 hrs by microdilution broth method; settings: CCM4517, 24 h; outline: as §2
[24] = system: Staphylococcus epidermidis; test: Antibacterial activity against Staphylococcus epidermidis H 6966/08 after 24 hrs by microdilution broth method; settings: H 6966/08, 24 h; outline: as §2
Klebsiella pneumoniae [25] = test: Antibacterial activity against Klebsiella pneumoniae D 11750/08 after 48 hrs by microdilution broth method; settings: D 11750/08, 48 h; outline: as §2
Klebsiella pneumoniae [26] = test: Antibacterial activity against ESBL-positive Klebsiella pneumoniae J 14368/08 after 24 hrs by microdilution broth method; settings: J 14368/08, 24 h; outline: as §2

SMILES	MIC (Mycobacterium avium [1]) [µM]	MIC (Mycobacterium kansasii [2]) [µM]	MIC [3] [µM]	MIC (Mycobacterium kansasii [4]) [µM]	MIC (Mycobacterium kansasii [5]) [µM]	MIC (Mycobacterium kansasii [6]) [µM]	MIC (Mycobacterium kansasii [7]) [µM]	MIC (Mycobacterium avium [8]) [µM]	MIC [9] [µM]	MIC (Mycobacterium kansasii [10]) [µM]	other results
O=C(Nc1cccc(Br)c1)c1cccc([N+](=O)[O-])c1O	250 (≈ 84.3 µg/mL)	62.5 (≈ 21.1 µg/mL)	62.5 (≈ 21.1 µg/mL)	125 (≈ 42.1 µg/mL)	125 (≈ 42.1 µg/mL)	125 (≈ 42.1 µg/mL)	125 (≈ 42.1 µg/mL)	250 (≈ 84.3 µg/mL)	62.5 (≈ 21.1 µg/mL)	125 (≈ 42.1 µg/mL)	–
CC1(C)S[C@@H]2[C@H](NC(=O)Cc3ccccc3)C(=O)N2[C@H]1C(=O)O [PENICILLIN G]	–	–	–	–	–	–	–	–	–	–	MIC (Pseudomonas aeruginosa [11]): > 500 µM; MIC (Klebsiella pneumoniae [12]): 500 µM (≈ 167 µg/mL); MIC (Enterococcus sp. [13]): 7.81 µM (≈ 2.61 µg/mL); MIC (Klebsiella pneumoniae [14]): > 500 µM; MIC (Escherichia coli [15]): 125 µM (≈ 41.8 µg/mL); MIC (Staphylococcus aureus [16]): 0.98 µM (≈ 0.328 µg/mL); MIC [17]: 250 µM (≈ 83.6 µg/mL); MIC (Staphylococcus aureus [18]): 62.5 µM (≈ 20.9 µg/mL); MIC (Staphylococcus aureus [19]): 0.98 µM (≈ 0.328 µg/mL); MIC (Staphylococcus aureus [20]): 125 µM (≈ 41.8 µg/mL); MIC (Pseudomonas aeruginosa [21]): > 500 µM; MIC (Enterococcus sp. [22]): 15.6 µM (≈ 5.22 µg/mL); MIC (Escherichia coli [23]): 125 µM (≈ 41.8 µg/mL); MIC [24]: 250 µM (≈ 83.6 µg/mL); MIC (Klebsiella pneumoniae [25]): 500 µM (≈ 167 µg/mL); MIC (Klebsiella pneumoniae [26]): > 500 µM
O=C(Nc1ccc([N+](=O)[O-])cc1)c1cccc([N+](=O)[O-])c1O	125 (≈ 37.9 µg/mL)	32 (≈ 9.7 µg/mL)	32 (≈ 9.7 µg/mL)	62.5 (≈ 19 µg/mL)	125 (≈ 37.9 µg/mL)	125 (≈ 37.9 µg/mL)	125 (≈ 37.9 µg/mL)	125 (≈ 37.9 µg/mL)	32 (≈ 9.7 µg/mL)	62.5 (≈ 19 µg/mL)	–
